Screening data from PubChem.
In the library only some 3.8% were active in any assay of this set; here they are far more common.
Measles CPE – protection of cells from measles virus; AID 841; hit rate 1.5% among 140,000; protection (pct of control), % at 4 µM; Measles virus-infected cells, CPE protection, absorbance; in the data active = protection mostly above about 24%, no sharp cut-off; inactive = mostly below about 26%
Yeast life ext – yeast lifespan extension; S. cerevisiae growth with nicotinamide, OD615; deaD strain in restrictive glucose medium; inhibition of the nicotinamide effect, % at 10 µM; hit rate 0.68% among 130,000;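 active = inhibition above a set limit, placed 3 SD over the median of all compounds, cut at about 26% in these data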
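assay system = DeaD-strain S. cerevisiae | buffer or medium = restrictive glucose medium | reagent = 1.5 mM nicotinamide | compound = 10 µM single point, 0.25% DMSO | incubation = 48 h compound exposure at 30 °C, humidified | signal = OD615 measurement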
RAM inhibit – yeast RAM network inhibition | hit rate 1.8% among 190,000 | AID 868 | inhibition, % at 50 µM | S. cerevisiae dse1pr::URA3 reporter, 5-FOA growth OD615, 2 d; analog-sensitive cbk1-as2 kinase mutant strain;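 active = inhibition above a set limit, 3 SD over mean compound inhibition, cut at about 8.4% in these data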;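 also: inhibition rescues growth on 5-FOA so higher OD means more RAM inhibition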
SDO1 yeast rescue – compounds rescuing growth of sdo1-depleted yeast, bone marrow failure model. S. cerevisiae sdo1-depleted JHY4D growth rescue, OD600 30 h; hits give high values; pdr5 snq2 efflux-pump mutant strain. AID 817. z-score at 10 µM. hit rate 0.21% among 140,000;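 active = z-score above 3 at both the 24 hr and the 30 hr optical density reads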
Yeast growth inh – yeast BB579 growth reduction in restrictive medium; S. cerevisiae BB579 growth, OD615, 48 h; inhibition, % at 10 µM; hit rate 0.51% among 140,000; AID 804;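 active = inhibition above a set limit, 3 SD over the mean compound inhibition, cut at about 44% in these data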
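System: DeaD yeast strain BB579; buffer or medium: CSMM-D dextrose restrictive medium; technique: OD at 615 nm; schedule: 4 h cell preincubation, 48 h compound exposure, 30 °C humidified; doses: single 10 µM dose; controls: amphotericin B 10 µg/mL, positive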
A number is an active result; - = inactive; . = not tested or not shown.

SMILES	Measles CPE	Yeast life ext	RAM inhibit	SDO1 yeast rescue	Yeast growth inh
Cc1c(C(=O)NCc2ccc(S(N)(=O)=O)cc2)oc2ccc(Cl)cc12	.	.	-	.	.
COc1cc(OC)cc(-c2nc3ccccc3c(=O)n2OC(=O)c2ccccc2C)c1	-	61	-	-	-
C=CCNC(=S)N1CCN(Cc2ccccc2)CC1	.	.	-	.	.
COn1c(-c2ccc(Cl)cc2)nc2ccc(Cl)cc21	-	-	11	-	-
COc1cc(NC(=S)N2CCN(c3ccccn3)CC2)cc(OC)c1	31	-	-	-	-
Cc1nn(C)cc1CNC(=O)c1cc2n(n1)C(C(F)(F)F)CC(c1cccs1)N2 (centres undefined)	20.4	-	-	-	-
CCc1nnc(NC(=O)CSc2nnc(COc3cccc(C)c3)o2)s1	-	27	-	-	-
Cc1cs/c(=N/C(=S)Nc2ccccc2)n1C	-	-	-	-	-
COc1ccc(/C=N/NC(=O)c2ccncc2)cc1Cn1nc([N+](=O)[O-])c(Br)c1C	.	.	-	.	.
CC1Nc2nc(NC(=O)C(C)(C)C)[nH]c(=O)c2N(C)C1C (centres undefined)	73	-	-	-	-
COc1ccccc1OCCn1cc(/C=C(\C#N)C(=O)NCc2cccs2)c2ccccc21	-	-	-	-	-
CCCC(=O)c1c(C)c2ccccc2n1C	-	-	-	-	-
C/C(=N\OCC(=O)NC12CC3CC(CC(C3)C1)C2)c1cc2ccccc2o1	19	-	-	-	-
O=[N+]([O-])c1cc2oc3c(c2c(C=NCc2ccncc2)c1O)CCCC3	-	67	-	-	-
C#CCOCCOCCOCCNc1nc(N2CCN(C(=O)[C@H](CCC(=O)O)n3cc(C(N)CC(C)C)nn3)CC2)nc(N2CCN(C(=O)[C@H](CCC(=O)O)n3cc(C(N)CC(C)C)nn3)CC2)n1 (some centres undefined)	.	.	-	.	.
CCOc1ccc(S(=O)(=O)Nc2ccccc2C(=O)Nc2ccccc2N2CCOCC2)cc1	-	-	8.8	-	-
CCC(=O)NC(=S)Nc1ccc(NC(=O)c2cc3ccccc3o2)c(OC)c1	.	.	-	.	.
CCCCNC(=O)/C(C#N)=C/c1cccnc1	-	46	-	-	-
Cc1ccc(Oc2ccc(Cl)cc2NC(=O)c2ccc(F)cc2F)cc1	-	-	8.9	-	-
O=C(O)c1ccccc1C(=O)NNc1ccc(Cl)cc1	-	-	-	-	93
Cc1ccc(NS(=O)(=O)c2ccc(OCC(=O)NCC3CCCO3)cc2)cc1 (centres undefined)	.	.	-	.	.
COc1ccc2c(c1)-c1nc(/N=C/c3ccc(O)cc3)sc1CC2	-	-	-	-	-
c1cncc(-c2nnc(-c3cccnc3)nn2)c1	-	-	-	-	53
Fc1ccccc1CSCc1nc2ccccc2[nH]1	.	.	-	.	.
CCCCC(=Nc1ccccc1OC)C1=C(O)CC(c2ccccc2)CC1=O (centres undefined)	-	67	-	-	-
SMILES	Measles CPE	Yeast life ext	RAM inhibit	SDO1 yeast rescue	Yeast growth inh
O=C(CN(Cc1ccc2c(c1)OCO2)C(=O)CSc1nc2ccccc2o1)NC1CCCCC1	-	-	-	-	-
CCOc1ccc(-c2nnn(CC(=O)c3ccc4c(c3)OCCO4)n2)cc1	-	-	-	-	-
CCOc1ccc(N=Nc2cc(C(C)C)ccc2O)cc1	26	-	10	-	-
COC(=O)c1cc(OC)c(OC)cc1NC(=O)CSc1ccccc1	-	-	-	-	-
CCOC(=O)N1CCC(NC(=O)CN2C(=O)CSc3ncccc32)CC1	30	-	-	-	-
CCc1ccc(OCC(=O)NC(NC(=S)Nc2ccccc2OC)C(Cl)(Cl)Cl)cc1 (centres undefined)	43	-	-	-	-
CC(NS(C)(=O)=O)C(c1cccs1)N1CCN(C)CC1 (centres undefined)	-	-	-	-	-
O=C(OCC(=O)N1CCN(c2ccccc2)CC1)C1=COCCO1	-	-	-	-	-
CCOC(=O)C1=C(O)C(=O)N(CCCn2ccnc2)C1c1ccc(OC)cc1 (centres undefined)	.	.	-	.	.
COC(=O)C1=[N+]([O-])OC(C(=O)OC)C1c1c[nH]c2ccccc12 (centres undefined)	-	-	-	-	-
CN(C)c1nc(N(C)C)nc(N(C#N)CCOc2ccccc2)n1	-	.	9.8	-	-
O=C(O)CC(NC(=O)OCc1ccccc1)c1ccccc1 (centres undefined)	20	-	-	-	-
COc1cc(OC)cc(-c2nnc(SCC(=O)N3CCCCC3)o2)c1	-	-	-	-	-
COC(=O)C1(CCSC)NC(c2ccc(O)c(OC)c2)C2C(=O)N(c3ccc(C)cc3)C(=O)C21 (centres undefined)	.	.	-	.	.
CC(C)c1ccc(OCC(=O)Nc2ccc(OC(F)(F)F)cc2)cc1	35	-	-	-	-
Cc1cccc(NC(=S)NCCSc2ccc(Cl)cc2)c1	.	.	8.6	.	.
COc1ccccc1N1CCN(C(=O)CCc2c[nH]c3ccccc23)CC1	.	.	-	.	.
Fc1ccc(CSc2ncnc3scc(-c4ccccc4)c23)cc1	-	-	10	-	-
c1ccc(-c2nnc(-c3ccccn3)nc2NC2CCCCC2)cc1	-	-	-	-	94
COCCn1c(SCC(=O)Nc2nc(C)c(Cl)cc2Cl)nc2ccccc21	-	-	-	-	-
CCOc1cc(/C=C2\C(=O)N(c3cccc(C(F)(F)F)c3)C(=O)c3ccccc32)ccc1O	-	-	-	-	-
Cc1sc2nc(C3CC3)nc(SCC(=O)N3CCCc4ccccc43)c2c1C	-	-	9.2	-	-
Cc1ccc(C(=O)O/N=C/c2c(C(F)(F)F)nn(C)c2Sc2ccc(Cl)cc2)cc1	-	-	9.6	-	-
COc1ccc(Nc2nc(-c3ccccc3)c(C(=O)Nc3cccnc3)s2)cc1	.	.	-	.	.
CCCCC(=O)NC(=S)NNC(=O)CC#N	-	-	-	-	-
SMILES	Measles CPE	Yeast life ext	RAM inhibit	SDO1 yeast rescue	Yeast growth inh
O=C(NCCCc1ccccc1)c1cccc([N+](=O)[O-])c1	-	-	-	-	-
CC(C)(C)n1nc2c(c1NC(=O)c1cccc(C(F)(F)F)c1)CS(=O)C2 (centres undefined)	-	-	-	-	-
Cc1cc(NC(=O)Nc2cccc(C)c2C)no1	.	.	-	.	.
O=C(CC(Nc1cccc(Cl)c1Cl)C(=O)OCC(=O)c1cccs1)c1ccccc1 (centres undefined)	-	-	9.0	-	-
O=C(CSc1ccc(F)cc1)NC(=O)NCc1ccccc1	.	.	-	.	.
O=C(N/N=C/c1ccc(COc2ccc(Br)cc2)o1)c1ccco1	-	-	-	-	-
CCNc1nc(NCC)n2c(SC(C(=O)Nc3cc(C)ccc3C)c3ccccc3)nnc2n1 (centres undefined)	80	-	-	-	-
Cc1cccc2[nH]c(CN(C)C(=O)CC3C(=O)NCCN3CC(C)(C)C)nc12 (centres undefined)	.	.	-	.	.
COC(=O)c1c(-c2ccccc2)csc1NC(=O)c1c(-c2ccccc2)noc1C	38	-	-	-	-
CCOC(=O)c1sc(=S)n(-c2cc(F)ccc2F)c1N	-	-	-	-	45
CCOc1[nH]n(-c2ccc(Cl)cc2)c(=O)c1C=Nc1ccc(Cl)cc1	-	-	-	-	-
Cc1cc(C)n(-c2ccc(C(=O)OCC(=O)Nc3ccc([N+](=O)[O-])cc3)cc2)n1	44	-	-	-	-
COc1ccc(CC(=O)Nc2c3c(nn2-c2cccc(Cl)c2)CS(=O)(=O)C3)cc1	-	-	9.2	-	-
O=C(NCCc1ccccc1)c1ccc(-c2ccccc2Cl)o1	-	-	8.6	-	-
